Laboratory results: PMC4834983 (Journal of medicinal chemistry, 2015)
pIC50: −log10 of the molar value. “Also recorded” adds a separate entry of the source.

Key:
[1] = tested on: pYStat3; assay: Immunoblotting of pStat3 in treated U251MG cells; format: cell-based, human; settings: for effect on pStat3 in treated tumor cells: 5 μM, glioma cells, immunoblotting
Method in brief: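 Whole-cell lysates from U251MG cells given test compound at 5 μM for 0–24 h, or at 0–5 μM for 2 h. Immunoblotted for pY705Stat3 and total Stat3, with GAPDH as loading reference.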

[2] = biological target: Stat3:Stat3 (Mus musculus, UniProt P42227); assay: Cell-free EMSA, nuclear extracts pre-incubated with compound, hSIE probe; format: biochemical; settings: 5 μM, 30 min pre-incubation, NIH3T3/v-Src nuclear extracts
Stat3:Stat3, sequence (P42227 2-770 limits assumed): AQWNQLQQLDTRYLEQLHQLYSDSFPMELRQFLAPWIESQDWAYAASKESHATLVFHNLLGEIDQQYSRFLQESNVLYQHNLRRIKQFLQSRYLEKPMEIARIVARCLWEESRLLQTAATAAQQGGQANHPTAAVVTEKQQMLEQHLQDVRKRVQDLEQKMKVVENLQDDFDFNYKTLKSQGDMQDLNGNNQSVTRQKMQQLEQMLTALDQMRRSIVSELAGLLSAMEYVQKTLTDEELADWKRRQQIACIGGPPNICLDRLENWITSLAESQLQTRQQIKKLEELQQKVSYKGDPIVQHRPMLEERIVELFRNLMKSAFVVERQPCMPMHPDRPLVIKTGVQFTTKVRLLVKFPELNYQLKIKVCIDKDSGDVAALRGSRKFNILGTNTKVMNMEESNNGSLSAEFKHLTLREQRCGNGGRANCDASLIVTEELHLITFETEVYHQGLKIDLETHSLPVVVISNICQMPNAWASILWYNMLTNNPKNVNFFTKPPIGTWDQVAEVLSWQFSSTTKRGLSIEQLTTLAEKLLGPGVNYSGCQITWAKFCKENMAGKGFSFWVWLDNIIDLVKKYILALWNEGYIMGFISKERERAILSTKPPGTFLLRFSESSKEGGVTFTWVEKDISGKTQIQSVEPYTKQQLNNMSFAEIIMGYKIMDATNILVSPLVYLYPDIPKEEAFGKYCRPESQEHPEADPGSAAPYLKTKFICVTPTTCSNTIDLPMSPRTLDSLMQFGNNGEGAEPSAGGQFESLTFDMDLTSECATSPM

[3] = Cysteamine 1H NMR test for Michael acceptor reactivity; format: physicochemical; settings: DMSO-d6, 1H NMR
[4] = tested on: Stat3; assay: Stat3 DNA-binding activity/EMSA of nuclear extracts from treated glioma cells; format: cell-based, human; settings: for effect on Stat3 DNA-binding activity in treated tumor cells: 5 μM, glioma cells, EMSA
[5] = tested on: G22 cells; assay: 3D spheroid assay; format: cell-based, human; settings: 5 μM, treated once
[6] = tested on: MCF-7 cells; assay: CyQuant cell proliferation assay; format: cell-based; settings: Homo sapiens, MCF7, 72 h, read-out: IC50 cell proliferation MCF-7
Method in brief: (§1)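 CyQuant DNA-dye proliferation assay on cultured cells after 72 h exposure to test compound. Viability expressed relative to DMSO-treated control cells.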

[7] = tested on: G10 cells; assay: Growth of glioma patient-derived xenograft cells in vitro; format: cell-based; settings: Homo sapiens, read-out: inhibitory activity against growth of G10 cells
[8] = tested on: pS-Akt; assay: Immunoblotting, U251MG glioma cells; format: cell-based, human; settings: 5 μM
Method in brief: (§2)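 U251MG cells given 5 μM test compound for 0–24 h. Whole-cell lysates of equal total protein immunoblotted for pErk1/2, Erk1/2, pS-Akt, Akt, pJAK2, JAK2, SOCS3 and PTP1B, with β-actin or GAPDH as loading reference.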

[9] = tested on: NIH3T3 cells; assay: Colony survival assay; format: cell-based, mouse; settings: 5 μM or less
Method in brief: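 Cells seeded as single cells at 250 per well and treated once the next day with test compound (0–5 μM) for 72 h. Grown until large colonies were visible: 1 week for NIH3T3, 2 weeks for U251MG. Colonies stained with crystal violet for 4 h and counted.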

[10] = biological target: T1, Stat1:Stat1 (Mus musculus, UniProt P42225); assay: Cell-free EMSA, EGF-stimulated NIH3T3/hEGFR nuclear extracts; format: biochemical; settings: 5 μM, 30 min pre-incubation
T1 sequence (P42225 2-749 limits assumed): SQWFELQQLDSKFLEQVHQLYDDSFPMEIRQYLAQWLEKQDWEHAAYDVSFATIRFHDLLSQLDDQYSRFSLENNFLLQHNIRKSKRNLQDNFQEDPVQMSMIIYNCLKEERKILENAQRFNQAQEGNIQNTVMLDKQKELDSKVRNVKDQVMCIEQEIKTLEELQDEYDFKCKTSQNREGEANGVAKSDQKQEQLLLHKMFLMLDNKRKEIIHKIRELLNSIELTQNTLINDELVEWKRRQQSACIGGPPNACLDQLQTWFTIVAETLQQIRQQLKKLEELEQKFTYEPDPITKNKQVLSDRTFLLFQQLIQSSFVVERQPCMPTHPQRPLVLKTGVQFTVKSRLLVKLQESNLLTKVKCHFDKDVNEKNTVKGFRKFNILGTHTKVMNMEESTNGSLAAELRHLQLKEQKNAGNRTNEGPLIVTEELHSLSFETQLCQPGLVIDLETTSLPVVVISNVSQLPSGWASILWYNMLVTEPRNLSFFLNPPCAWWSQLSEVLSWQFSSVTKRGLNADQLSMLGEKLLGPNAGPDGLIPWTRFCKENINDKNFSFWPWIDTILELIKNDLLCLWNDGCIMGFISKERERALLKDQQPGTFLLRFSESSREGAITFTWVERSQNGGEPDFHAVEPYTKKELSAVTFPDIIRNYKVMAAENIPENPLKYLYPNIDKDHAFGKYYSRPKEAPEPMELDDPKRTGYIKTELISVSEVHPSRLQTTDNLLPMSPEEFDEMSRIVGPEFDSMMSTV
Method in brief: (§3)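 Nuclear extracts from EGF-stimulated NIH3T3/hEGFR fibroblasts, containing active Stat1, Stat3 and Stat5, preincubated with 5 μM test compound for 30 min at room temperature. Then incubated 30 min with 32P-labelled probe before EMSA: hSIE (Stat1/Stat3 binding) or MGFe (bovine β-casein element; Stat1/Stat5 binding). STAT:DNA bands quantified as percent of control.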

[11] = tested on: G12 cells; assay: Growth of glioma patient-derived xenograft cells in vitro; format: cell-based; settings: Homo sapiens, read-out: inhibitory activity against G12 cell growth
[12] = tested on: pStat5; assay: Immunoblotting, EGF-stimulated NIH3T3/hEGFR fibroblasts; format: cell-based, mouse; settings: 5 μM pre-treatment
Method in brief: (§4)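 NIH3T3/hEGFR fibroblasts pretreated with or without 5 μM test compound for 3 h, then stimulated with 1 μg/ml EGF for 12 min. Whole-cell lysates, equal total protein, immunoblotted for pStat1/Stat1, pStat5/Stat5 and pErk1/2/Erk1/2.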

[13] = tested on: protein tyrosine phosphatase (PTP)1B; assay: Immunoblotting, U251MG glioma cells; format: cell-based, human; settings: 5 μM
Method in brief: as §2

[14] = tested on: G22 cells; assay: Growth of glioma patient-derived xenograft cells in vitro; format: cell-based; settings: Homo sapiens, read-out: inhibitory activity against growth of G22 cells
[15] = tested on: U251MG cells; assay: Scratch assay for migration; format: cell-based, human; settings: 5 μM, 19-h treatment
Method in brief: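 Sub-confluent U251MG monolayers wounded with pipette tips and treated once with test compound (0–5 μM) or DMSO vehicle. Cells allowed to migrate into the denuded area over 19 h, then imaged by microscopy at 10×.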

[16] = tested on: suppressors of cytokine signaling (SOCS)3; assay: Immunoblotting, U251MG glioma cells; format: cell-based, human; settings: 5 μM
Method in brief: as §2

[17] = tested on: pErk1/2MAPK; assay: Immunoblotting, EGF-stimulated NIH3T3/hEGFR fibroblasts; format: cell-based, mouse; settings: 5 μM pre-treatment
Method in brief: as §4

[18] = tested on: Stat5:Stat5; assay: Cell-free EMSA, EGF-stimulated NIH3T3/hEGFR nuclear extracts, MGFe probe; format: biochemical, mouse; settings: 5 μM, 30 min pre-incubation
Method in brief: as §3

[19] = tested on: U373MG cells; assay: CyQuant cell proliferation assay; format: cell-based; settings: Homo sapiens, U373 MG, 72 h, read-out: IC50 cell proliferation U373MG
Method in brief: as §1

[20] = tested on: SF295 cells; assay: CyQuant cell proliferation assay; format: cell-based; settings: Homo sapiens, SF-295, 72 h, read-out: IC50 cell proliferation SF295
Method in brief: as §1

[21] = tested on: pStat3; assay: Immunoblotting of pStat3 in patient-derived xenograft cells; format: cell-based, human; settings: 5 μM, 3 h
Method in brief: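 Glioma patient-derived xenograft G22 cells (DMEM, 5–10% heat-inactivated FBS) given 5 μM test compound for 0–24 h. Whole-cell lysates immunoblotted for pStat3 and Stat3, with GAPDH as loading reference.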

[22] = tested on: pErk1/2MAPK; assay: Immunoblotting, U251MG glioma cells; format: cell-based, human; settings: 5 μM
Method in brief: as §2

[23] = tested on: MDA-MB-231 cells; assay: CyQuant cell proliferation assay; format: cell-based, human; settings: Homo sapiens, MDA-MB-231, 72 h, read-out: IC50 cell proliferation MDA-MB-231
Method in brief: as §1

[24] = tested on: pStat1; assay: Immunoblotting, EGF-stimulated NIH3T3/hEGFR fibroblasts; format: cell-based, mouse; settings: 5 μM pre-treatment
Method in brief: as §4

[25] = tested on: U251MG cells; assay: Immunofluorescence staining/confocal microscopy of mitosis; format: cell-based, human; settings: 15 h treatment
Method in brief: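 U251MG cells on coverslips synchronised by double thymidine block (2 mM) and released for 9 h. Then given DMSO, 100 nM paclitaxel or 8 μM test compound for 15 h. Fixed in 4% paraformaldehyde, permeabilised with 0.1% digitonin and blocked in 0.2% BSA. Stained with anti-β-tubulin (1:350) and anti-MAP1B (1:300) for 1 h at room temperature, then fluorescent secondaries and DAPI; confocal imaging.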

[26] = tested on: U251MG cells; assay: CyQuant cell proliferation assay; format: cell-based, human
Method in brief: as §1

[27] = tested on: NIH3T3 cells; assay: CyQuant cell proliferation assay; format: cell-based, mouse; settings: 5 μM
Method in brief: as §1

[28] = tested on: U251MG cells; assay: Apoptosis by PARP or caspase cleavage; format: cell-based, human; settings: 24 or 48 h

## C=C(C)C(=O)O[C@H]1C[C@@H](C)[C@]2(OC)CC[C@](C)(/C=C3/OC(=O)C(COC(C)=O)=C31)O2 [Compound 9]
[1]
  effect on pStat3 in treated tumor cells: little impact
[2]
  Stat3:Stat3/DNA-binding activity (complexation), cell-free EMSA: no effect; also recorded: only weakly inhibited
[3]
  Michael acceptor reaction with cysteamine: indicative of Michael acceptor reactions

## C/C=C(\C)C(=O)O[C@H]1C[C@@H](C)[C@]2(OC)CC[C@](C)(/C=C3/OC(=O)C(COC(C)=O)=C31)O2 [Compound 10]
[4]
  effect on Stat3 DNA-binding activity in treated tumor cells: strongly inhibited
[1]
  effect on pStat3 in treated tumor cells: strongly inhibited
[2]
  Stat3:Stat3/DNA-binding activity (complexation), cell-free EMSA: diminished
[5]
  3D spheroid growth: modest
[6]
  pIC50: 5.02 to 5.32
[7]
  inhibition at 5 µM: 45 to 60%
[8]
  effect on pS-Akt levels: no effects
[9]
  effects on NIH3T3 colony numbers: moderate or none
[10]
  effect on Stat1:Stat1 activity, cell-free EMSA: weak effects
[11]
  inhibition at 5 µM: 25 to 35%
[12]
  effect on EGF-stimulated pStat5 levels: no effect
[13]
  effect on PTP1B levels: no effects
[14]
  inhibition at 5 µM: 45 to 60%
[15]
  migration into the denuded area: slowed migration
[16]
  effect on SOCS3 levels: no effects
[17]
  effect on EGF-stimulated pErk1/2MAPK levels: no effect
[18]
  effect on Stat5:Stat5 activity, cell-free EMSA: weak effects
[19]
  pIC50: 5.09 to 5.18
[20]
  pIC50: 4.74 to 5.13
[21]
  effect on Phospho-Stat3 in G22 cells: moderate inhibition
[22]
  effect on pErk1/2MAPK levels: no effects
[23]
  pIC50: 5.04 to 5.28
[3]
  Michael acceptor reaction with cysteamine: Michael acceptor reactions have occurred
[24]
  effect on EGF-stimulated pStat1 levels: no effect

## CC(=O)OCC1=C2/C(=C\[C@@]3(C)CC[C@](O)(O3)[C@H](C)C[C@@H]2O)OC1=O [Compound 11]
[4]
  effect on Stat3 DNA-binding activity in treated tumor cells: weak effect
[1]
  effect on pStat3 in treated tumor cells: weak effect
[2]
  Stat3:Stat3/DNA-binding activity (complexation), cell-free EMSA: diminished
[10]
  effect on Stat1:Stat1 activity, cell-free EMSA: weak effects
[18]
  effect on Stat5:Stat5 activity, cell-free EMSA: weak effects
[25]
  chromatid structures and sister-chromatids segregation (mitosis): minimal effect

## C/C=C(/C)C(=O)O[C@H]1C[C@@H](C)[C@]2(O)CC[C@](C)(/C=C3/OC(=O)C(COC(C)=O)=C31)O2 [Compound 20]
[4]
  effect on Stat3 DNA-binding activity in treated tumor cells: strongly inhibited
[1]
  effect on pStat3 in treated tumor cells: strongly inhibited
[2]
  Stat3:Stat3/DNA-binding activity (complexation), cell-free EMSA: diminished
[6]
  pIC50: 5.02 to 5.32
[8]
  effect on pS-Akt levels: no effects
[10]
  effect on Stat1:Stat1 activity, cell-free EMSA: weak effects
[12]
  effect on EGF-stimulated pStat5 levels: no effect
[13]
  effect on PTP1B levels: no effects
[16]
  effect on SOCS3 levels: no effects
[17]
  effect on EGF-stimulated pErk1/2MAPK levels: no effect
[18]
  effect on Stat5:Stat5 activity, cell-free EMSA: weak effects
[19]
  pIC50: 5.09 to 5.18
[20]
  pIC50: 4.74 to 5.13
[22]
  effect on pErk1/2MAPK levels: no effects
[23]
  pIC50: 5.04 to 5.28
[24]
  effect on EGF-stimulated pStat1 levels: no effect

## C/C=C(\C)C(=O)OCC1=C2/C(=C\[C@@]3(C)CC[C@](O)(O3)[C@H](C)C[C@@H]2OC(=O)/C(C)=C/C)OC1=O [Compound 38]
[4]
  effect on Stat3 DNA-binding activity in treated tumor cells: suppressed
[4]; Homo sapiens, U-251, read-out: IC50 Stat3 DNA-binding activity in treated cells
  pIC50: 5.60 to 6.30
[1]
  effect on pStat3 in treated tumor cells: suppressed
[2]
  Stat3:Stat3/DNA-binding activity (complexation), cell-free EMSA: diminished
[26]; 5 μM
  activity against U251MG cell growth: retained or improved the inhibitory potency
[27]
  effect on NIH3T3 growth: inhibited NIH3T3 growth

## C=C1C(=O)O[C@@H]2/C=C(\C)CC/C=C(\C)CC[C@@H]12 [costunolide, reference compound]
[1]; Fig. S5E(ii)
  Stat3 activity in tumor cells, control compounds: did not inhibit
[26]; panel of cell lines, Fig. S5E(i)
  cell growth activity, control compounds: poorly-active or non-specific in activity
[3]
  Michael acceptor reaction with cysteamine: formation of diastereomeric Michael adduct mixtures

## CC(=O)O[C@H]1C(=O)[C@@]2(C)[C@H]([C@H](OC(=O)c3ccccc3)[C@]3(O)C[C@H](OC(=O)[C@H](O)[C@@H](NC(=O)c4ccccc4)c4ccccc4)C(C)=C1C3(C)C)[C@]1(OC(C)=O)CO[C@@H]1C[C@@H]2O [paclitaxel, reference compound]
[28]
  apoptosis measured by PARP or caspase cleavage: induced apoptosis
[25]
  chromatid structures and sister-chromatids segregation (mitosis): caused strong defects

## CN[C@@H]1C[C@H]2O[C@@](C)([C@@H]1OC)n1c3ccccc3c3c4c(c5c6ccccc6n2c5c31)C(=O)NC4 [staurosporine]
[28]
  apoptosis measured by PARP or caspase cleavage: induced apoptosis
